From ChEMBL document CHEMBL4602725 (J Med Chem, 2020)

Assays:
[1] = organism: Homo sapiens; test: Selectivity index, ratio of IC50 for inhibition of human recombinant HDAC8 to IC50 for inhibition of human recombinant HDAC1
[2] = organism: Homo sapiens; test: Selectivity index, ratio of IC50 for inhibition of human recombinant HDAC2 to IC50 for inhibition of human recombinant HDAC1
[3] = target: T1, Histone deacetylase 8 (Homo sapiens, UniProt Q9BY41); test: Inhibition of human recombinant HDAC8 pre-incubated for 30 mins before Ac-Leu- Gly-Lys(Ac)-AMC substrate addition and measured after 90 mins by fluorescence based assay
T1 sequence (Q9BY41 whole entry): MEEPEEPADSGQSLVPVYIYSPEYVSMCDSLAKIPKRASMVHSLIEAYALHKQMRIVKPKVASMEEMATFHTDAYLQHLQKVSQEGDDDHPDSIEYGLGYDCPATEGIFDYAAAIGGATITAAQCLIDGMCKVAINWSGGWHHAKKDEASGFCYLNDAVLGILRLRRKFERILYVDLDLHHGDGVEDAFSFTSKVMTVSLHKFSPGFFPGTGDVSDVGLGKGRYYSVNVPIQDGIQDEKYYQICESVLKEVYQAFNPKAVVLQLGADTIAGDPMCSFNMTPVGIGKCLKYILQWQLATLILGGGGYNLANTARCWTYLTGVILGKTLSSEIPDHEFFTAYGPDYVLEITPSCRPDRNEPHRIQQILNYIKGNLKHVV

[4] = target: Histone deacetylase 2 (Homo sapiens, UniProt Q92769); test: Inhibition of human recombinant HDAC2 pre-incubated for 30 mins before Ac-Leu- Gly-Lys(Ac)-AMC substrate addition and measured after 90 mins by fluorescence based assay
[5] = organism: Homo sapiens; test: Selectivity index, ratio of IC50 for inhibition of human recombinant HDAC7 to IC50 for inhibition of human recombinant HDAC1
Outline: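 HDAC7 arm: 5 ng/mL recombinant human HDAC7 pre-incubated 15 min with inhibitor, then Ac-Leu-Gly-Lys(trifluoroAc)-AMC (20 µM) for 60 min at 37°C. Developer was trypsin with 10 μM SAHA, 15 min; fluorescence 350/460 nm. HDAC1 was run with 30 min pre-incubation, 12 µM Ac-Leu-Gly-Lys(Ac)-AMC, 90 min. Ratio of the HDAC7 IC50 to the HDAC1 IC50.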

[6] = target: Histone deacetylase 3 (Homo sapiens, UniProt O15379); test: Inhibition of human recombinant HDAC3 pre-incubated for 30 mins before Ac-Leu- Gly-Lys(Ac)-AMC substrate addition and measured after 90 mins by fluorescence based assay
[7] = target: T2, Histone deacetylase 7 (Homo sapiens, UniProt Q8WUI4); test: Inhibition of human recombinant HDAC7 pre-incubated for 15 mins before Ac-Leu-Gly-Lys(trifluroAc)-AMC substrate addition and measured after 60 mins by fluorescence based assay
T2 sequence (Q8WUI4 whole entry): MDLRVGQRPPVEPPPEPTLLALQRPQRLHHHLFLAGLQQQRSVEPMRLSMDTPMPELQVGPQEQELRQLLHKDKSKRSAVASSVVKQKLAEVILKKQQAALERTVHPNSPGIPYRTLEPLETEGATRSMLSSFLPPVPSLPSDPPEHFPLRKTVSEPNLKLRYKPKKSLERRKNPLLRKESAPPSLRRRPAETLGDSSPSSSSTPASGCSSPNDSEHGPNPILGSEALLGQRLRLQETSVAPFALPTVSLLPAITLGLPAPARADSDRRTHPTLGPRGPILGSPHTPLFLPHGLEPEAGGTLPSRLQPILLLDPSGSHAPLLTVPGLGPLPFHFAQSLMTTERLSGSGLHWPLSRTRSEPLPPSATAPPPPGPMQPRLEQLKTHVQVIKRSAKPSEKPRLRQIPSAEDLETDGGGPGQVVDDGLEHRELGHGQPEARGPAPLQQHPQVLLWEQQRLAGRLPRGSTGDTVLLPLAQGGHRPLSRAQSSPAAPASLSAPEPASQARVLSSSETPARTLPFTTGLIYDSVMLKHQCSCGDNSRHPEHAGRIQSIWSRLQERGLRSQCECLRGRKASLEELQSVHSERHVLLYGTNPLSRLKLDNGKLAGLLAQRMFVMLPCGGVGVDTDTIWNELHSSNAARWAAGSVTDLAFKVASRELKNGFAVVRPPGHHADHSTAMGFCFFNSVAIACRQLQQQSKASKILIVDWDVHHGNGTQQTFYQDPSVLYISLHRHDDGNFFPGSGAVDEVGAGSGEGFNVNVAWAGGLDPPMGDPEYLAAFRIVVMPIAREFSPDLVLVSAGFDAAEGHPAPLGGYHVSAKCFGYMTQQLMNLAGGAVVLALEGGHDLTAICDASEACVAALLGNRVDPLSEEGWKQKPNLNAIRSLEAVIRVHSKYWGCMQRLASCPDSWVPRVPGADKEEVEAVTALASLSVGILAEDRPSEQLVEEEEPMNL

[8] = organism: Homo sapiens; test: Selectivity index, ratio of IC50 for inhibition of human recombinant HDAC3 to IC50 for inhibition of human recombinant HDAC1
[9] = target: Histone deacetylase 1 (Homo sapiens, UniProt Q13547); test: Inhibition of human recombinant HDAC1 pre-incubated for 30 mins before Ac-Leu- Gly-Lys(Ac)-AMC substrate addition and measured after 90 mins by fluorescence based assay
Chain of Histone deacetylase 1 (Q13547 whole entry): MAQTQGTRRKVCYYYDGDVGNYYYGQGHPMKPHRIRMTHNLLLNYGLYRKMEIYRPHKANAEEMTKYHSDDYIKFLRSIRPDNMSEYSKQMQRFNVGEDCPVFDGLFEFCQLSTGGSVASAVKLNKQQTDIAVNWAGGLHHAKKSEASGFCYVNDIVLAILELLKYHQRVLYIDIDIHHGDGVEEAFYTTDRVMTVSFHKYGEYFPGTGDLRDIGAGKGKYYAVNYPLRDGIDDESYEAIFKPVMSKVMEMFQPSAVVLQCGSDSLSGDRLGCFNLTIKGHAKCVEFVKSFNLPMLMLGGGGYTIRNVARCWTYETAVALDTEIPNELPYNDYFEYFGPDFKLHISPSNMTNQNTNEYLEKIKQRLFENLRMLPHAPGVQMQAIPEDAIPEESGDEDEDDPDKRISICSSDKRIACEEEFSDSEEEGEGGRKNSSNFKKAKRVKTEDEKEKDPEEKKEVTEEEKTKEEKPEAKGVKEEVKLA

Chain of Histone deacetylase 3 (O15379 whole entry): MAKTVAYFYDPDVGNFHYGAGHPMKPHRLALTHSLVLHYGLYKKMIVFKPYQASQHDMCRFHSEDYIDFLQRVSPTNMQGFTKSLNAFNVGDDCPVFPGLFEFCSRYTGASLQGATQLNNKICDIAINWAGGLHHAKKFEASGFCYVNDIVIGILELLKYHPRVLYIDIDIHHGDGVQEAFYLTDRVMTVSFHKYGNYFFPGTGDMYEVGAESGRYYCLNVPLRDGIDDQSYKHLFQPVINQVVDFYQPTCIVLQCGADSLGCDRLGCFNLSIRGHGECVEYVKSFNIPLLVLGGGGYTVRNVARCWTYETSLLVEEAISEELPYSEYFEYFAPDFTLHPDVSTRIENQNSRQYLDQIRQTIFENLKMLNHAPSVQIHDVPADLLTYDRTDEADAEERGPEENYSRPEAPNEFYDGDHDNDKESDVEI
Chain of Histone deacetylase 2 (Q92769 whole entry): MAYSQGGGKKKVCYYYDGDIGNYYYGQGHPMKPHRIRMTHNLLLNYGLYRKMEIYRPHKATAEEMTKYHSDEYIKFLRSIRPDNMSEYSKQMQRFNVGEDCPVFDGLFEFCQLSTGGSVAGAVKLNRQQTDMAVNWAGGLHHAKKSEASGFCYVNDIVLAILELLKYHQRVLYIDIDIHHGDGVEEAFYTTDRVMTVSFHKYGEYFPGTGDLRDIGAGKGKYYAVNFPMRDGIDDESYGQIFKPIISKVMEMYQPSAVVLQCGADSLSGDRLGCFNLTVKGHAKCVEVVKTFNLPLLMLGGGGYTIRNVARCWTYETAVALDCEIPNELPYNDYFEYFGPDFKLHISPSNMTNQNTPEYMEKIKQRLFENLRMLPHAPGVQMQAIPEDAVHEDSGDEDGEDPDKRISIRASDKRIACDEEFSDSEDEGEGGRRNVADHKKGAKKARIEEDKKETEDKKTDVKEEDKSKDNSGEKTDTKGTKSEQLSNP

A Ratio IC50 [1] of 14 to 61, a Ratio IC50 [2] of 5 to 12 and an IC50 [3] of 0.089 µM were found for CN(C)c1ccc(C2(C(=O)Nc3ccc(C(=O)NO)cc3)CCCC2)cc1 in this work. It also gave an IC50 [4] of 0.049 µM, a Ratio IC50 [5] of 140 to 600 and an IC50 [6] of 0.009 µM. For the same molecule, the IC50 [7] was 2.5 µM, the Ratio IC50 [8] was 2 to 3 and the IC50 [9] was 0.004 µM.
